Screening results: PubChem BioAssay, several laboratories
Only some compounds are listed: those with a hit (about 1.5% of all), similar ones and a draw of the others.
VLA-4 inh: inhibition in a human VLA-4 binding assay; actives 0.2% (n = 330,000); P13612; VLA-4 expressing cells, ligand binding flow cytometry; inhibition, % (about 7 µM as worked out from the volumes in the protocol); in the data active means inhibition above about 50%
SENP1 FRET inh: SENP1 (human) catalytic domain inhibition. actives 0.21% (n = 360,000). inhibition, % at 10 µM. recombinant SENP1 catalytic domain, CyPet-SUMO1-YPet FRET cleavage. AID 624204;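 active means inhibition at least 30% at 10 µM, raw YFP signal under a set limit, fluorescence ratio 0.5 to 1.5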;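 further: 0% = enzyme with DMSO and 100% = no enzyme wells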
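Assay system: hSENP1 catalytic domain, recombinant. Amount: SENP1 enzyme, 20 pM final. Schedule: 50 min reaction, RT, dark. Technique: FRET, CFP and YFP emission. Control set: no-enzyme wells low, DMSO-plus-enzyme wells high control.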
Platelet DG rel: modulates dense granule release in human platelets; human platelet-rich plasma, SFLLRN dense granule ATP release, luminescence; inhibition, %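 (compounds screened at 7.5 µM in platelet-rich plasma)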; actives 0.22% (n = 300,000);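 active means mean replicate score, as percent of positive control, at or above 50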
Myeloid diff 2: promotes myeloid progenitor differentiation; actives 1% (n = 360,000); calls only at 10 µM; ER-HoxA9 myeloid progenitors, lysozyme-GFP differentiation, flow cytometry;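 active means normalized GFP-positive differentiation at or above the plate's own cutoff, the solvent-only control mean plus 3 SD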;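 further: cells exposed to compound for four days before flow analysis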
Active calls of the source: *; i = inactive; ? = inconclusive; nt = no result shown; + = active, no number; ! = a repeat was not active.

SMILES	VLA-4 inh	SENP1 FRET inh	Platelet DG rel	Myeloid diff 2
Nc1ccc2nc(-c3ccccc3)cnc2c1	-69	-39	20	+
COc1ccc(N2C(=O)C3CCCN3C2c2ccccc2OC)cc1 (stereo not given)	4	0	4	i
Cc1nnc(SCCn2c(N3CCC(Cc4ccccc4)CC3)nc3c2c(=O)[nH]c(=O)n3C)s1	2	nt	-3	nt
O=C(O)CN(c1ccccn1)S(=O)(=O)c1ccccc1	3	1	-2	i
Oc1ccc(Cl)cc1C=Nc1ccc2c3c(cccc13)CC2	-4	24	11	i
CCN(CC)C(=O)CSc1nc2ccccc2c(=O)n1OC(C)C	-1	2	1	+
CCC1(c2ccccc2)SCC(c2ccccc2)=NC1=O (stereo not given)	nt	-2	nt	i
CC(=O)Oc1ccc(C(=O)Nc2cccc(-c3nnc(-c4ccco4)o3)c2)cc1	-2	1	13	+
O=C(/C=C/Nc1ccc(Br)cc1F)c1ccccc1	24	-16	50*	i
CC(=O)N1CCN(C(=S)NCc2ccccc2)CC1	54*	2	-1	i
Cn1c(N)c(Sc2ccccc2[N+](=O)[O-])c(=O)n(C)c1=O	20	1	4	i
COc1c(OC(C)=O)c(=O)n2c3ccccc3c3ccnc1c32	4	69*	0	i
COc1ccc(/C=C2/C(=O)N=C(N)N2C)cc1OC	10	-19	-2	+
CCC[C@@H]1C[C@@]1(CCC)[C@@H](NP(=O)(c1ccccc1)c1ccccc1)c1ccc(C(=O)OC)cc1	3	nt	2	nt
Cc1ccc2nc(N3C(=O)C(O)=C(C(=O)c4ccc(C)o4)C3c3ccc(O)cc3)sc2c1 (stereo not given)	-99	-43	nt	+
O/C(=C\c1nc2ccccc2nc1/C=C(\O)c1ccccc1)c1ccccc1	i	-27	33	+
CC(=O)NN1C(=O)/C(=C\c2ccccc2)SC1=S	-4	4	3	i
CCOc1ccc(OCC(=O)Nc2nccs2)cc1	6	-2	69*	i
O=C(CCN1CCN(Cc2ccccc2)CC1)Nc1cccc(Br)c1	2	4	10	i
O=C(CCc1ccccc1)NCC1(c2ccccc2)CCCC1	5	1	-9	i
COc1cc(OC)cc(C(=O)NCC2CCCN(Cc3ccc(SC)cc3)C2)c1 (stereo not given)	8	0	-4	i
COCc1cc(N2CCCC2)nc(-c2ccccc2)n1	15	1	-3	i
CC(C)N1CCc2c(sc(NC(=O)c3ccc(S(=O)(=O)N4CCOCC4)cc3)c2C#N)C1	-38	-43	-5	+
Cc1cc(NC(=O)c2ccc3c(c2)OCO3)ccc1NC(=O)c1ccco1	0	0	75*	i
N#Cc1ccc(CSc2nnc(-c3ccccc3)n2Cc2ccco2)cc1	-6	0	-2	+
SMILES	VLA-4 inh	SENP1 FRET inh	Platelet DG rel	Myeloid diff 2
Cc1ccc(C(=O)N/N=C/c2ccc(-c3ccccc3[N+](=O)[O-])o2)cn1	2	-12	-10	i
O=C1C(=O)c2cccnc2-c2ncccc21	nt	29*	nt	?
O=C(NCc1ccccn1)c1c(-c2ccccc2)sc2ccccc12	15	-12	nt	i
COC(=O)c1ccc(N2CCC(c3cc(-c4ccc(OC)cc4)n[nH]3)CC2)c([N+](=O)[O-])c1	18	-1	-9	i
CCNS(=O)(=O)c1ccc(C(=O)OCc2cc(=O)oc3cc(OC)ccc23)cc1	-11	-35	-31	i
COc1ccc(S(=O)(=O)N2CCN(Cc3ccco3)CC2)cc1	14	0	-3	i
Cc1cccc(-c2nn(-c3ccccc3)cc2C(=O)N(C)CC(=O)Nc2ccc(N3CCOCC3)cc2)c1	6	0	-1	i
O=C(O)c1ccccc1C1=Nc2ccc(O)cc2Oc2cc(O)ccc21	0	59*	11	i
CC(=O)N1CCN(c2nnnn2-c2ccccc2)CC1	-2	3	1	i
Cc1ccc(OCC(=O)N/N=C\c2ccc(C)o2)c([N+](=O)[O-])c1	nt	-7	3	+
Cc1occc1C(=O)N/N=C/c1ccc(-c2ccccc2)cc1	15	2	93*	i
COc1ccccc1CNC(=O)C1CSC2(C)CCC(=O)N12 (stereo not given)	7	0	nt	i
COc1ccc(NC(=O)c2cc([N+](=O)[O-])ccc2O)cc1	3	2	72*	i
Nc1c(N2CCOCC2)cc(Cl)c2nonc12	-8	6	0	i
NC[C@H](O)c1ccc(O)c(O)c1	-4	-1	nt	i
COc1cc(NC(=O)c2ccc(N)nc2)cc(C(=O)Nc2cccc(C(F)(F)F)c2)c1	9	-1	10	+!
COC(=O)[C@@H](NC(=O)N1CCC(Cc2ccccc2)CC1)C(C)C	3	2	-3	i
COc1ccc2c(n1)Sc1nc3ccccc3nc1N2	7	-22	-4	+
CCOC(=O)c1[nH]c(C)c(C(=O)Nc2cccc(Cl)c2C)c1C	-9	-1	5	+
COc1cccc(-c2cccc(NC(=O)C3CCN(Cc4ccon4)CC3)c2)c1	3	1	0	i
O=C(N/N=C/c1cc([N+](=O)[O-])ccc1O)c1ccc(COc2ccc3c(c2)CCC3)o1	22	-75	1	?
Cn1ccsc1=NC(=O)c1cccc(OC(F)F)c1	6	0	18	i
CN(c1ccccc1)S(=O)(=O)c1ccc(NC(=O)CC(=O)c2ccccc2)cc1	nt	-1	nt	+
COCCN(Cc1ccco1)C(=O)C1CCCN(c2ncnc3c2nc2n3CCCCC2)C1 (stereo not given)	-10	3	9	nt
CN(C)c1nc(N(C)C)nc(N(C)C)n1	-13	2	0	i
SMILES	VLA-4 inh	SENP1 FRET inh	Platelet DG rel	Myeloid diff 2
O=C(Nc1ccc(S(=O)(=O)NC2=NCCCCC2)cc1)c1ccc(=O)[nH]c1	18	1	0	i
COc1cccc(C2CC(c3ccc(Br)cc3)=NN2C(=O)c2ccncc2)c1OC (stereo not given)	1	-16	3	i
COc1cc(C(=O)N=c2sccn2C)c([N+](=O)[O-])cc1OC	-16	-2	-7	i
S=C(NCc1ccccc1)Nc1ccncc1	-8	0	4	+
COc1cc2c3nnc(-c4ccc(F)cc4)c-3cn(Cc3cccc(C)c3)c2cc1OC	i	-44	9	+
O=C(NCCSc1c[nH]c2ccccc12)c1c(F)cccc1F	8	0	74*	i
CCC(=O)N1CCc2cc(Br)cc(S(=O)(=O)NCC3CCCO3)c21 (stereo not given)	8	-1	1	i
Cc1ccccc1NC(=O)Cc1nc(COC(=O)c2ccc(S(C)(=O)=O)c([N+](=O)[O-])c2)cs1	-1	-1	nt	+
